Test system: MS2 coat protein
Assay: apparent Kd, MS2 coat protein; higher = weaker binding; RNA-MaP array; FMN 200 µM where present
Outline: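 Designs were transcribed by stalled E. coli RNA polymerase on Illumina sequencing-chip clusters. They were titrated with SNAP-549-labelled MS2 coat protein from 0.7 or 1.5 nM, doubling to 3 µM, without and then with constant ligand. Buffer: 100 mM Tris-HCl pH 7.5, 80 mM KCl, 4 mM MgCl2, BSA, DTT, yeast tRNA, Tween-20. Green signal was normalised to red-channel RNA signal and control-cluster median Fmax. Apparent Kd is the median of filtered per-cluster binding-curve fits.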

[1] = designed as: OFF switch for flavin mononucleotide, no ligand
[2] = ligand present: flavin mononucleotide, designed as: OFF switch for flavin mononucleotide
[3] = designed as: ON switch for flavin mononucleotide, no ligand
[4] = ligand present: flavin mononucleotide, designed as: ON switch for flavin mononucleotide

Sequence | apparent Kd [1] [nM] | apparent Kd [2] [nM] | apparent Kd [3] [nM] | apparent Kd [4] [nM]
CUUUUGUGAGGAUAUUAGUAGUAAACGAACAAAAUUAUUACUGAGAAGGCACAUGAGGAUCACCCAUGUUCCUC | 46 | 575 | – | –
UUAAUCUAUACAGGAUAUCCAUACGGUGCAUACGGAGAAGGGUAACAAUCAUGAGGACAUGAGGAUCACCCAUGUUCUGACCAU | – | – | 7.23 | 6.35
CUGCGGGCCAUAGGAUAUGCGCAGAAUUAGCAAGCAGAAGGGUGGAUCGUACAAUAAUAACUACAUGAGGAUCACCCAUGUGCU | – | – | 235 | 56.1
UUCAUGUGAGGAUAUAGUACUCCUUCUAUUAUUAUUGAGUAUUAGAAGGCACAUGAGGAUCACCCAUGUAGUAC | 29.8 | 43.4 | – | –
ACAUGAGGAUCACCCAUGUAUACAUAGGAUAUUGGUGAUCAGGCAUGUUUUACAGGAUAUGUCUGCGAGAAGGAUGCAAGUUGC | – | – | 557 | 424
CACUGCAAUGUAGGAUAUCGACUGGAUAACAGUCGAGAAGGACAUGAGGAUCACCCAUGUACUAAUAGUGAUAAUAAAGCAGUG | 13.5 | 55 | – | –
AAACAUGUCCGAGGAUAUCUGAAAACAUUUUUAAGAGAAGGCGGACAUGAGGAUCACCCAUGUCUCUCCUCAUCAAAUCCAAAU | 17.5 | 73.2 | – | –
AUCGGUCCGUAGAAGGGUGACAUGAGGAUCACCCAUGUGCCGUGUGCAUUUAUGCAUCCACGGCCACAGGAUAUACGGAGUUGA | – | – | 34.9 | 25.4
ACUUGUAAGCAGAAGGCAGUCAUUGUAUUCGUCAUGUAGACAUGAGGAUCACCCAUGUAUAGUACUGAGGAUAUGCAUCGAUAG | 7.88 | 17.2 | – | –
UGAAAGUGAGGAUAUGGUGAGUAGUGCCUGAGCGCUGCUCACCAGAAGGCACAUGAGGAUCACCCAUGUAAAUG | 53.4 | 170 | – | –
AUGUGACAUGAGGAUCACCCAUGUAAGGAUAUAUGACUAAGGACUUCCUUGGUAGCGCGUAGAAGGUACGUGAA | 19.6 | 20 | – | –
ACAUGAGGAUCACCCAUGUUAAACGAGGAUAUAUGACUGCACAUGAGGUUCACCCAUGUUCUACCGUAGAAGGUGUAAAUAAUU | – | – | 68.5 | 70.6
UCCUUGUCCUGAGGAUAUCCGCGGUUCCCAAAAGGAGAAGGCAGGACAUGAGGAUCACCCAUGUACCCAGAAAACGUGCAGAAU | 9.87 | 42.7 | – | –
ACGUAUCGUGUAGGAUAUGACCCAGGAAACUGGUCAGAAGGACAUGAGGAUCACCCAUGUAGAGUAUGUUAGGAUGACGUAUGC | 42.5 | 305 | – | –
AGAUGGUAUAUAGGAUAUCAUGUGCAAACAUGAGGAUCACCCAUGUAGGAACGUCAGUUCAAUAAUGAGAAGGAUAUACCAUCU | – | – | 33.4 | 11.9
GUCAUUUAUGUAGGAUAUGCGAGGCGAGCCUGAGCAGAAGGACAUGAGGAUCACCCAUGUAUUGCGGUUUAUGUUCAGAUCGCU | 16.3 | 19 | – | –
GCGCUUAUACAGAAGGCCAUAUACAUGAGGAUCACCCAUGUUACAUGGUGGAGGAUAUGUUAUUAAUUACAGGUAGAUGAGCGC | – | – | 4.61 | 4.42
AAAACAUGAGGAUCACCCAUGUAAAGUUCGGUUAAUAGAGGUGAGGAUAUACUAAAUUUUGGGUGGUAGAAGGCACUGGGUACA | – | – | 122 | 105
GGUGAAUGAACAUGAGGAUCACCCAUGUACAGGAAACUGAAUGAGGAUAUCCAUAGCAAAGCUAUGGAGAAGGCAUGGGUCACC | – | – | 302 | 99.8
AGUAAGAUGCAGAAGGUGUCAGCGAGAGCUGCGACAUGAGGAUCACCCAUGUACACGUGAGUGUACAAGGAUAUGCAUCUUACA | – | – | 1090 | 431

Reference: the EternaBench riboswitch data
